# Measurements from ChEMBL document CHEMBL1123757, “Selective thromboxane synthetase inhibitors and antihypertensive agents. New derivatives of 4-hydrazino-5H-pyridazino[4,5-b]indole, 4-hydrazinopyridazino[4,5-a]indole, and related compounds” (J Med Chem, 1987).
# Assays:
# Rattus norvegicus [1] = assay: Antihypertensive activity in spontaneously hypertensive rats (SHR) measured by percentage fall in cardiac rhythm (CR) at 25 mg/kg administered intraperitoneally at 1 h; format: functional, Heart; details: route intraperitoneal
# How it was run: (§1)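 Unanesthetized Okamoto-strain SHR, male and female, 8 weeks old, 300–350 g, systolic pressure ≥190 mmHg, heart rate 400–650 beats/min; five animals per dose. Given ip at 2.5 mL/kg, dissolved or suspended in normal saline or saline with 0.2% (carboxymethyl)cellulose and 1.0% Tween 80. Tail AP and CR recorded by mechanical transduction at set times; reported as percentage fall from control.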
# Rattus norvegicus [2] = assay: Antihypertensive activity in spontaneously hypertensive rats (SHR) measured by percentage fall in arterial pressure (AP) at a dose of 25 mg/kg administered perorally at 1 h; format: functional, Artery; details: route oral
# How it was run: (§2)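 Oral dosing at 2.5 mL/kg to unanesthetized male and female Okamoto-strain SHR (8 weeks old, 300–350 g, systolic pressure ≥190 mmHg, heart rate 400–650 beats/min), five per dose. Vehicle was normal saline or saline with 0.2% (carboxymethyl)cellulose and 1.0% Tween 80. AP measured on the tail by mechanical transduction at set times; expressed as percentage fall from control.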
# Rattus norvegicus [3] = assay: Antihypertensive activity in spontaneously hypertensive rats (SHR) measured by percentage fall in arterial pressure (AP) at 25 mg/kg administered perorally at 24 h; format: functional, Artery; details: route oral; how it was run: as §2
# Rattus norvegicus [4] = assay: Antihypertensive activity in spontaneously hypertensive rats (SHR) measured by percentage fall in arterial pressure (AP) at 5 mg/kg administered intraperitoneally at 5 h; format: functional, Artery; details: route intraperitoneal; how it was run: as §1
# Homo sapiens [5] = organism: Homo sapiens; assay: In vitro inhibition of platelet aggregation induced by DD (PRP incubated for 5 minutes at 37 degree C) at 10e-5 M; format: functional
# How it was run: (§3)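 Human venous blood anticoagulated with 3.8% sodium citrate (1:9). PRP from centrifugation at 800 rpm for 10 min at room temperature. Count adjusted with PPP to […]. Compound in saline with 10% ethylene glycol is added to PRP and incubated at 37 °C before the agonist. Agonists: ADP 2×10^-5 M, AA 0.6 mM, PGH2 2.8 μM, adrenaline 0.6 μM. Born absorbance aggregometry; n = 5.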
# Rattus norvegicus [6] = assay: Antihypertensive activity in spontaneously hypertensive rats (SHR) measured by percentage fall in arterial pressure (AP) at 1 mg/kg administered intraperitoneally at 1 h; format: functional, Artery; details: route intraperitoneal; how it was run: as §1
# Rattus norvegicus [7] = assay: Percent increase in cardiac rhythm, directly measured on carotid (iv on the jugular vein) of spontaneously hypertensive rats at 1 mg/kg after 60 minutes; format: functional, Heart
# How it was run: (§4)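 Anesthetized (sodium pentobarbital, 70 mg/kg) male and female Okamoto SHR, 8 weeks old, 300–350 g. Given iv into the jugular vein in normal saline. Arterial pressure and cardiac rhythm are recorded directly from the carotid by polygraph at set times after dosing. Each is expressed as percent change from the pre-dose control value.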
# Rattus norvegicus [8] = assay: Percent increase in cardiac rhythm, directly measured on carotid (iv on the jugular vein) of spontaneously hypertensive rats at 1 mg/kg after 30 minutes; format: functional, Heart; how it was run: as §4
# Rattus norvegicus [9] = assay: Percent fall in systolic blood pressure, directly measured on carotid (iv on the jugular vein) of spontaneously hypertensive rats at 1 mg/kg after 60 minutes; format: functional, Artery; how it was run: as §4
# Rattus norvegicus [10] = assay: Antihypertensive activity in spontaneously hypertensive rats (SHR) measured by percentage fall in cardiac rhythm (CR) at 25 mg/kg administered perorally at 5 h; format: functional, Heart; details: route oral
# How it was run: (§5)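 Conscious SHR (Okamoto strain), 8 weeks old, male and female, 300–350 g, systolic BP ≥190 mmHg, CR 400–650 beats/min. Given ip or po at 2.5 mL/kg in normal saline or saline with 0.2% (carboxymethyl)cellulose and 1.0% Tween 80. Tail AP and CR recorded by mechanical transduction at 1, 3, 5 and 24 h, five animals per dose. Effect expressed as % fall versus control.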
# Rattus norvegicus [11] = assay: Antihypertensive activity in spontaneously hypertensive rats (SHR) measured by percentage fall in cardiac rhythm (CR) at 1 mg/kg administered intraperitoneally at 1 h; format: functional, Heart; details: route intraperitoneal; how it was run: as §1
# Rattus norvegicus [12] = assay: Percent fall in systolic blood pressure, directly measured on carotid (iv on the jugular vein) of spontaneously hypertensive rats at 1 mg/kg after 30 minutes; format: functional, Artery; how it was run: as §4
# [13] = Effect on PGI-2 release from rat aortic tissue at a final concentration of 10e -4 for an incubation time of 35 minutes; format: functional
# How it was run: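 Female Wistar rats (200–220 g) received heparin 200 IU/kg ip and were killed 10 min later. Aortic pieces of about 25 mm² were washed in ice-cold oxygenated Krebs–Henseleit buffer, then incubated in 1 mL buffer at 37 °C. Compound at 10^-4 M final was added 10 min before tissue transfer. PGI2 release was read as antiaggregatory activity of the incubate on ADP (2×10^-6 M)-induced human PRP aggregation and by 6-keto-PGF1α RIA. n = 4.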
# Rattus norvegicus [14] = assay: Antihypertensive activity in spontaneously hypertensive rats (SHR) measured by percentage fall in cardiac rhythm (CR) at 25 mg/kg administered intraperitoneally at 3 h; format: functional, Heart; details: route intraperitoneal; how it was run: as §1
# Cavia porcellus [15] = assay: Ex vivo inhibition of platelet aggregation induced by ADP-II at 100 mg/kg; format: functional
# How it was run: (§6)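 Fasted male or female guinea pigs (250–300 g, five per group) dosed orally in normal saline or saline with 0.2% (carboxymethyl)cellulose/1.0% Tween 80; controls given vehicle. Under ether, cardiac blood collected into 3.8% citrate. PRP adjusted to […] and aggregation induced by ADP (second wave) or AA, read by absorbance aggregometry. PGE2 and TXB2 measured by RIA.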
# Homo sapiens [16] = organism: Homo sapiens; assay: In vitro inhibition of platelet aggregation induced by ADP-II (PRP incubated for 5 minutes at 37 degree C) at 10e-5 M; format: functional; how it was run: as §3
# Rattus norvegicus [17] = assay: Antihypertensive activity in spontaneously hypertensive rats (SHR) measured by percentage fall in cardiac rhythm (CR) at 1 mg/kg administered intraperitoneally at 3 h; format: functional, Heart; details: route intraperitoneal; how it was run: as §1
# Rattus norvegicus [18] = assay: Antihypertensive activity in spontaneously hypertensive rats (SHR) measured by percentage fall in arterial pressure (AP) at 1 mg/kg administered intraperitoneally at 3 h; format: functional, Artery; details: route intraperitoneal; how it was run: as §1
# Homo sapiens [19] = organism: Homo sapiens; assay: In vitro inhibition of platelet aggregation induced by AA (PRP incubated for 60 minutes at 37 degree C) at 10e-5 M; format: functional; details: 1 h; how it was run: as §3
# Rattus norvegicus [20] = assay: Antihypertensive activity in spontaneously hypertensive rats (SHR) measured by percentage fall in cardiac rhythm (CR) at 5 mg/kg administered intraperitoneally at 3 h; format: functional, Heart; details: route intraperitoneal; how it was run: as §5
# Rattus norvegicus [21] = assay: Antihypertensive activity in spontaneously hypertensive rats (SHR) measured by percentage fall in cardiac rhythm (CR) at 25 mg/kg administered perorally at 3 h; format: functional, Heart; details: route oral; how it was run: as §5
# Rattus norvegicus [22] = assay: Antihypertensive activity in spontaneously hypertensive rats (SHR) measured by percentage fall in cardiac rhythm (CR) at 25 mg/kg administered intraperitoneally at 5 h; format: functional, Heart; details: route intraperitoneal; how it was run: as §5
# Rattus norvegicus [23] = assay: Percent increase in cardiac rhythm, directly measured on carotid (iv on the jugular vein) of spontaneously hypertensive rats at 1 mg/kg after 15 minutes; format: functional, Heart; how it was run: as §4
# Cavia porcellus [24] = assay: Effect on thromboxane synthetase activity (ex vivo) at 100 mg/kg expressed as percent increase in PGE-2; format: functional; how it was run: as §6
smiles,measurement,setting,value
COc1ccc2[nH]c3c(NN)nncc3c2c1.Cl,Decrease in CR,Rattus norvegicus [1],22%
same,Decrease in AP,Rattus norvegicus [2],50%
same,Decrease in AP,Rattus norvegicus [3],15%
same,Decrease in AP,Rattus norvegicus [4],26%
same,inhibition at 10 µM,Homo sapiens [5],100%
same,Decrease in AP,Rattus norvegicus [6],32%
same,Increase,Rattus norvegicus [7],10%
same,Increase,Rattus norvegicus [8],12%
same,Decrease in blood pressure,Rattus norvegicus [9],60%
same,Decrease in CR,Rattus norvegicus [10],-14%
same,Decrease in CR,Rattus norvegicus [11],9%
same,Decrease in blood pressure,Rattus norvegicus [12],40%
same,Inhibition,[13],25%
same,Decrease in CR,Rattus norvegicus [14],19%
same,inhibition in vivo at 100 mg/kg,Cavia porcellus [15],100%
same,inhibition at 10 µM,Homo sapiens [16],100%
same,Decrease in CR,Rattus norvegicus [17],8%
same,Decrease in AP,Rattus norvegicus [18],5%
same,inhibition at 10 µM,Homo sapiens [19],100%
same,Decrease in CR,Rattus norvegicus [20],-8%
same,Decrease in CR,Rattus norvegicus [21],-14%
same,Decrease in CR,Rattus norvegicus [22],24%
same,Increase,Rattus norvegicus [23],11%
same,Increase,Cavia porcellus [24],35%
